The target in data set [1] is T1, 3',5'-cyclic-AMP phosphodiesterase 4B (Homo sapiens, UniProt Q07343). Put plainly: Inhibition of PDE4B (unknown origin) assessed as hydrolysis of [3H]-cGMP into [3H]-GMP incubated for 30 mins by scintillation of proximity assay. The conditions noted are these: in the assay text read “[3H]-cAMP into [3H]-AMP” for “[3H]-cGMP into [3H]-GMP”. The essentials: (§1)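 Scintillation proximity assay of [3H]-cAMP or [3H]-cGMP hydrolysis to [3H]-AMP or [3H]-GMP. Enzyme was diluted to 1–2 nM in 50 mM Tris pH 7.5, 8.3 mM MgCl2 and 1.7 mM EGTA. Reaction was started by adding enzyme, test solution and radiolabelled substrate, then incubated at 30 °C for 30 min and stopped with SPA beads. Run in duplicate.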
T1 sequence (Q07343 whole entry): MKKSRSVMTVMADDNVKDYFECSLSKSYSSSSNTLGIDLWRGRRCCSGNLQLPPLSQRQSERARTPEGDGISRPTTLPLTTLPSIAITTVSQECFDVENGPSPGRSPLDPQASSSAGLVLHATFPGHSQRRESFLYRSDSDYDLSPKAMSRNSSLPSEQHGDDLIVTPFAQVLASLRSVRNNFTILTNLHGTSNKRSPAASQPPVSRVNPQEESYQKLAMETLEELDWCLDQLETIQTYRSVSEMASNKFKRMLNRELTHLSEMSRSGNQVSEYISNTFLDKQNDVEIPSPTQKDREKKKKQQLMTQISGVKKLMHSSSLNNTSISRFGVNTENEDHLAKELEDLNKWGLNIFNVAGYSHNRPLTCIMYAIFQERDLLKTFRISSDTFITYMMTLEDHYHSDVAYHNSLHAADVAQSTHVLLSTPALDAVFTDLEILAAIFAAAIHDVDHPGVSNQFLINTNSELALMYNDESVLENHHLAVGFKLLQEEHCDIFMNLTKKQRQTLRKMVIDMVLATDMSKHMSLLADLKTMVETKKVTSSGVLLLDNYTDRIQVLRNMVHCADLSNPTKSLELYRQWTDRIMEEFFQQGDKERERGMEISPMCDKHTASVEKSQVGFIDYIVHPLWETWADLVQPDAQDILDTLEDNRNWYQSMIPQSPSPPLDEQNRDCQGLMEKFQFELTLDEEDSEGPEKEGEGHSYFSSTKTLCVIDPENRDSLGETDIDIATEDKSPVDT

The subject of data set [2] is Mus musculus. In words: Antiinflammatory activity against PMA-induced ICR mouse ear oedema model assessed as reduction in ear swelling at 1 mg/ear topically administered and measured after 4 hrs. The format is functional. A digest of the protocol:
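Male ICR mice, 8 weeks old. The sample was applied topically to the right ear at 1.0 mg/ear in ethanol before PMA. After 4 h the mice were killed by cervical dislocation and both ears were measured with a micrometer. Oedema was the thickness difference between the ears; inhibition was the percent reduction versus the model group.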

In data set [3] the target is T1, 3',5'-cyclic-AMP phosphodiesterase 4B. In words: Inhibition of PDE4B (unknown origin) assessed as hydrolysis of [3H]-cAMP into [3H]-AMP incubated for 30 mins by scintillation of proximity assay.
The species entered for data set [4] is Homo sapiens. Put plainly: Selectivity index, ratio of IC50 for PDE1A (unknown origin) to IC50 for PDE4B (unknown origin).
The species named for data set [5] is Homo sapiens. Put plainly: Selectivity index, ratio of IC50 for PDE1B (unknown origin) to IC50 for PDE4B (unknown origin).
Data set [6] is filed under the species Homo sapiens. In words: Selectivity index, ratio of IC50 for PDE1C (unknown origin) to IC50 for PDE4B (unknown origin).
Data set [7] is filed under the species Homo sapiens. Put plainly: Selectivity index, ratio of IC50 for PDE2A (unknown origin) to IC50 for PDE4B (unknown origin).
The species named for data set [8] is Homo sapiens. In words: Selectivity index, ratio of IC50 for PDE3A (unknown origin) to IC50 for PDE4B (unknown origin).
For data set [9], the species on record is Homo sapiens. Put plainly: Selectivity index, ratio of IC50 for PDE3B (unknown origin) to IC50 for PDE4B (unknown origin).
Data set [10] is filed under the species Homo sapiens. Put plainly: Selectivity index, ratio of IC50 for PDE5A (unknown origin) to IC50 for PDE4B (unknown origin).
The species named for data set [11] is Homo sapiens. In words: Selectivity index, ratio of IC50 for PDE7A (unknown origin) to IC50 for PDE4B (unknown origin).
The species named for data set [12] is Homo sapiens. In words: Selectivity index, ratio of IC50 for PDE10A (unknown origin) to IC50 for PDE4B (unknown origin).
For data set [13], the system named is Mus musculus. Put plainly: Antiinflammatory activity against calcipotriol-induced atopic dermatitis mouse model assessed as swelling inhibition by measuring thickness of left ear at 30 mg/kg for 14 days (RVB = 0.26 +/- 0.01 mm). The format is functional. The conditions noted are these: time 14 day. The essentials: (§2)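 Ointment was applied to the dorsal side of the left ear twice daily (30 mg/kg) for 14 days; the normal group received ethanol. On day 17 the mice were anaesthetized with 10% chloral hydrate and ear thickness was measured with a micrometer. Percent inhibition of the inflammatory reaction was calculated against untreated animals.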

In data set [14] the test system is Mus musculus. In words: Antiinflammatory activity against calcipotriol-induced atopic dermatitis mouse model assessed as swelling inhibition by measuring thickness of right ear at 30 mg/kg for 14 days (RVB = 0.55 +/- 0.06 mm). The class given is functional. Particulars: time 14 day. The essentials: as §2
In data set [15] the test system is Mus musculus. Put plainly: Antiinflammatory activity against calcipotriol-induced atopic dermatitis mouse model assessed as swelling inhibition at 30 mg/kg for 14 days. The format is functional. More on the design: scale not given: the % may be the effect or the level left. Particulars: time 14 day. The essentials: as §2
The nature of data set [16]: Phototoxicity in albino guinea pig assessed as skin reaction score at 5 mg/kg topical treatment irradiated with 4.2 mw/cm2 UVA for 40 mins and measured after 24 hrs day of light irradiation by H and E staining based microscopic analysis. Particulars: in vivo, topical_or_ocular. The format is organism-based, Cavia porcellus. The essentials:
(§3)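 Albino guinea pigs (250–300 g) were randomized into 5 groups. Four 2 cm × 2 cm depilated areas beside the spine were prepared 24 h before dosing, and 0.2 mL of test substance was applied. Animals were restrained and exposed to UVA for 40 min. Erythema, eschar and oedema were scored visually at 1, 24, 48 and 72 h. Skin taken at 72 h was formalin-fixed, H&E-stained and read by a pathologist.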

The nature of data set [17]: Phototoxicity in albino guinea pig assessed as skin reaction score at 10 mg/kg topical treatment irradiated with 4.2 mw/cm2 UVA for 40 mins and measured after 24 hrs day of light irradiation by H and E staining based microscopic analysis. The class given is organism-based, Cavia porcellus. Particulars: in vivo, topical_or_ocular. A digest of the protocol: as §3
The nature of data set [18]: Phototoxicity in albino guinea pig assessed as skin reaction score at 24 mg/kg topical treatment irradiated with 4.2 mw/cm2 UVA for 40 mins and measured after 24 hrs day of light irradiation by H and E staining based microscopic analysis. The class given is organism-based, Cavia porcellus. The conditions noted are these: in vivo, topical_or_ocular. The essentials: as §3

A short description of data set [19]: Toxicity in Sprague-Dawley rat assessed as systemic toxicity at 700 mg/kg, po for 14 days. The conditions noted are these: in vivo, 336 h, time 14 day. The format is organism-based. The essentials:
(§4)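 Healthy male and female Sprague-Dawley rats, 8-week-old, randomised to three groups of 6 males + 6 females. Vehicle 1% CMC-Na or 400 and 700 mg/kg given by oral gavage once daily for 14 days. Mortality and clinical signs checked daily; body weight on days 0, 7, 14. Isoflurane euthanasia, macroscopic necropsy, weights of liver, kidney, testis, thymus, heart and lung.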

The nature of data set [20]: Toxicity in Sprague-Dawley rat assessed as death at 700 mg/kg, po for 14 days. The class given is organism-based. The conditions noted are these: in vivo, 336 h, time 14 day. The essentials:
as §4

Data set [21] is described as follows: Toxicity in Sprague-Dawley rat assessed as liver/brain index at 400 to 700 mg/kg, po for 14 days. The format is organism-based. Particulars: in vivo, 336 h, dose 400-700 mg/kg, time 14 day. The essentials: (§5)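 Sprague-Dawley rats, 8 weeks old, 6 male and 6 female per group. Dosed by oral gavage once daily for 14 days with 1% CMC-Na vehicle or 400 and 700 mg/kg. Animals were checked daily for mortality and clinical signs, with body weight recorded on days 0, 7 and 14. Rats were then euthanized under isoflurane, necropsied, and their organs weighed.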

Data set [22] is described as follows: Toxicity in Sprague-Dawley rat assessed as spleen/brain index at 400 to 700 mg/kg, po for 14 days. The class given is organism-based. Particulars: in vivo, 336 h, dose 400-700 mg/kg, time 14 day. The essentials:
as §5

Data set [23] is described as follows: Toxicity in Sprague-Dawley rat assessed as white blood cell count at 400 to 700 mg/kg, po for 14 days. The class given is organism-based. Particulars: in vivo, 336 h, dose 400-700 mg/kg, time 14 day.
Data set [24] is described as follows: Toxicity in Sprague-Dawley rat assessed as ALT at 400 to 700 mg/kg, po for 14 days. The class given is organism-based. Particulars: in vivo, 336 h, dose 400-700 mg/kg, time 14 day.
A short description of data set [25]: Toxicity in Sprague-Dawley rat assessed as AST at 400 to 700 mg/kg, po for 14 days. The class given is organism-based. Particulars: in vivo, 336 h, dose 400-700 mg/kg, time 14 day.
Data set [26] is described as follows: Toxicity in Sprague-Dawley rat assessed as blood pressure at 400 to 700 mg/kg, po for 14 days. The format is organism-based. Particulars: in vivo, 336 h, dose 400-700 mg/kg, time 14 day.
A short description of data set [27]: Toxicity in Sprague-Dawley rat assessed as blood glucose at 400 to 700 mg/kg, po for 14 days. The class given is organism-based. The conditions noted are these: in vivo, 336 h, dose 400-700 mg/kg, time 14 day.
Data set [28] is described as follows: Phototoxicity in albino guinea pig assessed as infiltration of inflammatory cells at 10 mg/kg topical treatment irradiated with 4.2 mw/cm2 UVA for 40 mins and measured after 24 hrs day of light irradiation by H and E staining based microscopic analysis. The format is organism-based, Cavia porcellus. Particulars: in vivo, topical_or_ocular, in the assay text read “72 hrs” for “24 hrs”. A digest of the protocol: as §3

Data set [29] can be described thus: Phototoxicity in albino guinea pig assessed as necrosis at 10 mg/kg topical treatment irradiated with 4.2 mw/cm2 UVA for 40 mins and measured after 24 hrs day of light irradiation by H and E staining based microscopic analysis. The format is organism-based, Cavia porcellus. Particulars: in vivo, topical_or_ocular, in the assay text read “72 hrs” for “24 hrs”. A digest of the protocol:
as §3

Data set [30] concerns the target Dual specificity calcium/calmodulin-dependent 3',5'-cyclic nucleotide phosphodiesterase 1A (Homo sapiens, UniProt P54750). Put plainly: Inhibition of PDE1A (unknown origin). A digest of the protocol: as §1
The target of data set [31] is Dual specificity calcium/calmodulin-dependent 3',5'-cyclic nucleotide phosphodiesterase 1B (Homo sapiens, UniProt Q01064). In words: Inhibition of PDE1B (unknown origin). A digest of the protocol:
as §1

The target in data set [32] is Dual specificity calcium/calmodulin-dependent 3',5'-cyclic nucleotide phosphodiesterase 1C (Homo sapiens, UniProt Q14123). Put plainly: Inhibition of PDE1C (unknown origin). The essentials:
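For PDE1A, PDE1B and PDE1C, the reaction buffer was also supplemented with 0.2 mM CaCl2 and […]. Otherwise the same SPA run as the other PDEs: [3H]-nucleotide hydrolysis at 30 °C for 30 min, in duplicate.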

Data set [33] addresses cGMP-dependent 3',5'-cyclic phosphodiesterase (Homo sapiens, UniProt O00408). In words: Inhibition of PDE2A (unknown origin). The essentials:
as §1

In data set [34] the target is cGMP-inhibited 3',5'-cyclic phosphodiesterase 3A (Homo sapiens, UniProt Q14432). Put plainly: Inhibition of PDE3A (unknown origin). The essentials:
as §1

For data set [35], the target named is cGMP-inhibited 3',5'-cyclic phosphodiesterase 3B (Homo sapiens, UniProt Q13370). Put plainly: Inhibition of PDE3B (unknown origin). The essentials: as §1
cGMP-inhibited 3',5'-cyclic phosphodiesterase 3B, sequence (Q13370 whole entry): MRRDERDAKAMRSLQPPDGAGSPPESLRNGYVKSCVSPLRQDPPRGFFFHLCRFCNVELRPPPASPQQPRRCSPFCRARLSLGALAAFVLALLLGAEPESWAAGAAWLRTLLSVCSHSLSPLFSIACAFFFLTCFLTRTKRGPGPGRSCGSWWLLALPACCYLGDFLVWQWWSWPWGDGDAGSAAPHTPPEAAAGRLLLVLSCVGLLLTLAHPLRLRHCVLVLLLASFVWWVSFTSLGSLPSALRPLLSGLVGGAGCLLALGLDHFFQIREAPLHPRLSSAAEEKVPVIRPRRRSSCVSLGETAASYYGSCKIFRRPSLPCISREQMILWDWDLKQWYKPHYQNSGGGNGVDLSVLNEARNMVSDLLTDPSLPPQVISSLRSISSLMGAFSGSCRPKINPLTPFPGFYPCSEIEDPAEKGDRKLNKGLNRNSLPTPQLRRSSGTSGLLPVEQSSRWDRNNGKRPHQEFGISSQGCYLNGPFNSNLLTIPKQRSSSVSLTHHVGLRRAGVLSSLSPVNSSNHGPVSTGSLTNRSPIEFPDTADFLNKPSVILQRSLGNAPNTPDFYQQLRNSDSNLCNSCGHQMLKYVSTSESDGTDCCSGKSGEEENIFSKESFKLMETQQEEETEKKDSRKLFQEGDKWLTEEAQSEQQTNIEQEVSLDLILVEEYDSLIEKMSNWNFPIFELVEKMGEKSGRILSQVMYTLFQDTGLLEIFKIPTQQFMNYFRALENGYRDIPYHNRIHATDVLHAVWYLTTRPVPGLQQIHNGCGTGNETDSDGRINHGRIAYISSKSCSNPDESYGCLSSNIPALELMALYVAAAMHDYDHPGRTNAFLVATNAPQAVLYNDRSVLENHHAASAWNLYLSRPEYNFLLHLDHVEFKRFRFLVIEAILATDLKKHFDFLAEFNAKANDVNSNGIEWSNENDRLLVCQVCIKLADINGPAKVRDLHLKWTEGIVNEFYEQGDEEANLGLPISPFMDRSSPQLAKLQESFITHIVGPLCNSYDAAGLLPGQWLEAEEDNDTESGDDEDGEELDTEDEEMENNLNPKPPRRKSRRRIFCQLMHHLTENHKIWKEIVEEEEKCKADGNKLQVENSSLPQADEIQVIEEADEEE
For data set [36], the target named is T1, 3',5'-cyclic-AMP phosphodiesterase 4B. In words: Inhibition of PDE4B (unknown origin). The essentials:
as §1

The target of data set [37] is cGMP-specific 3',5'-cyclic phosphodiesterase (Homo sapiens, UniProt O76074). Put plainly: Inhibition of PDE5A (unknown origin). A digest of the protocol:
as §1

In data set [38] the target is High affinity 3',5'-cyclic-AMP phosphodiesterase 7A (Homo sapiens, UniProt Q13946). Put plainly: Inhibition of PDE7A (unknown origin). The essentials: as §1
High affinity 3',5'-cyclic-AMP phosphodiesterase 7A, sequence (Q13946 whole entry): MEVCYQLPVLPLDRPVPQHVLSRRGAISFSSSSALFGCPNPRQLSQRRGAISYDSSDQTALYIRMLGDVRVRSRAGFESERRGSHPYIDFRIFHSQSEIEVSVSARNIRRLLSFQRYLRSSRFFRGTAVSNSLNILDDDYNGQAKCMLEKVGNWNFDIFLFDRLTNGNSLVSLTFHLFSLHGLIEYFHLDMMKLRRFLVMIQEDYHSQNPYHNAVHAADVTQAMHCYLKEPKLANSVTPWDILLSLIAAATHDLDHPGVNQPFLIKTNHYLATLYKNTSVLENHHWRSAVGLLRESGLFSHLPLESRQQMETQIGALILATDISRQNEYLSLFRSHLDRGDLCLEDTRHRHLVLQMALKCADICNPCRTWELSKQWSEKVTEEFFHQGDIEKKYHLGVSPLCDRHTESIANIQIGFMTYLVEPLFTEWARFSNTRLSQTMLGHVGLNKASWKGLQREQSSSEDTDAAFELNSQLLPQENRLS
The target of data set [39] is cAMP and cAMP-inhibited cGMP 3',5'-cyclic phosphodiesterase 10A (Homo sapiens, UniProt Q9Y233). Put plainly: Inhibition of PDE10A (unknown origin). The essentials: as §1
cAMP and cAMP-inhibited cGMP 3',5'-cyclic phosphodiesterase 10A, sequence (Q9Y233 whole entry): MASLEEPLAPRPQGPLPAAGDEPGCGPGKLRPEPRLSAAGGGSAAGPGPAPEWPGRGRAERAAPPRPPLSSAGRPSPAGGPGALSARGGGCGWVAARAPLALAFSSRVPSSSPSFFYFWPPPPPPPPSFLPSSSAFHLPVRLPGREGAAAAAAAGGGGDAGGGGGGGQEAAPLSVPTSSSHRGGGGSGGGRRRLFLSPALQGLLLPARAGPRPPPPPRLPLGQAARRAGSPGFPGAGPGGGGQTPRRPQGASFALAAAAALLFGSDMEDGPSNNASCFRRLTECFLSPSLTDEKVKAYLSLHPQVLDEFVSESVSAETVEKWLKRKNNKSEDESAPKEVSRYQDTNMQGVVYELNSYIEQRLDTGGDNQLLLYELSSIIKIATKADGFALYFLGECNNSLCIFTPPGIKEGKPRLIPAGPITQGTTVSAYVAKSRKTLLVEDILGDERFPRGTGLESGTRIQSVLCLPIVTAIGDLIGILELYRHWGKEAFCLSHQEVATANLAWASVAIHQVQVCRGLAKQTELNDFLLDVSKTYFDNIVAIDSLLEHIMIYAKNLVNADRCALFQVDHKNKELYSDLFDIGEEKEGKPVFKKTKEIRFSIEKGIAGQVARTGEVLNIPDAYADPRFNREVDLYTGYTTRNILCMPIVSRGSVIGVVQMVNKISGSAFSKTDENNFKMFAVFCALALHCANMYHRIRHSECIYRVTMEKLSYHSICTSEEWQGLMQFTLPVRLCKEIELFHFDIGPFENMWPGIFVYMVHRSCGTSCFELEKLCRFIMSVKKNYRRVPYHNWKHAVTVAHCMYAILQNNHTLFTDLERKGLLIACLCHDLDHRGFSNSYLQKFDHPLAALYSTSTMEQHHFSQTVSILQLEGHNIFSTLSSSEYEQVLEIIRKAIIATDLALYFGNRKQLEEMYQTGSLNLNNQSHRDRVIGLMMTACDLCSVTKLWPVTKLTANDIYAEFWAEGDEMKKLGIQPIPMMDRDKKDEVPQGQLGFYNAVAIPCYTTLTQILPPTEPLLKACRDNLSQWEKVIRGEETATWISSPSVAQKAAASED

By IC50 is commonly meant the concentration at which inhibition is half-maximal.

Dual specificity calcium/calmodulin-dependent 3',5'-cyclic nucleotide phosphodiesterase 1A, sequence (P54750 whole entry): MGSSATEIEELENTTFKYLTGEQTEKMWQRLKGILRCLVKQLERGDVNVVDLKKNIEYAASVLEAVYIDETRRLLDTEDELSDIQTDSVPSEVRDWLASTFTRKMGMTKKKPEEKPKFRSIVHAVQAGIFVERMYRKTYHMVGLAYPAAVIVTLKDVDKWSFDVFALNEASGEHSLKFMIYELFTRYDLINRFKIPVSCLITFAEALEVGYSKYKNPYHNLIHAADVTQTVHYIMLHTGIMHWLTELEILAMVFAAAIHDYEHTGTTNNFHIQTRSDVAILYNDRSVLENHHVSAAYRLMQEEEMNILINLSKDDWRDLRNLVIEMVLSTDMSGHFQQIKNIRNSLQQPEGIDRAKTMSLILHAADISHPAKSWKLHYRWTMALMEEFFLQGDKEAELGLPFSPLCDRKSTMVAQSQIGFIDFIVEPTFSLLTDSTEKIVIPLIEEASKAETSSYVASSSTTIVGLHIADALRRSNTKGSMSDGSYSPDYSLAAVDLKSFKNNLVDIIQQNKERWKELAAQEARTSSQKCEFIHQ
cGMP-dependent 3',5'-cyclic phosphodiesterase, sequence (O00408 whole entry): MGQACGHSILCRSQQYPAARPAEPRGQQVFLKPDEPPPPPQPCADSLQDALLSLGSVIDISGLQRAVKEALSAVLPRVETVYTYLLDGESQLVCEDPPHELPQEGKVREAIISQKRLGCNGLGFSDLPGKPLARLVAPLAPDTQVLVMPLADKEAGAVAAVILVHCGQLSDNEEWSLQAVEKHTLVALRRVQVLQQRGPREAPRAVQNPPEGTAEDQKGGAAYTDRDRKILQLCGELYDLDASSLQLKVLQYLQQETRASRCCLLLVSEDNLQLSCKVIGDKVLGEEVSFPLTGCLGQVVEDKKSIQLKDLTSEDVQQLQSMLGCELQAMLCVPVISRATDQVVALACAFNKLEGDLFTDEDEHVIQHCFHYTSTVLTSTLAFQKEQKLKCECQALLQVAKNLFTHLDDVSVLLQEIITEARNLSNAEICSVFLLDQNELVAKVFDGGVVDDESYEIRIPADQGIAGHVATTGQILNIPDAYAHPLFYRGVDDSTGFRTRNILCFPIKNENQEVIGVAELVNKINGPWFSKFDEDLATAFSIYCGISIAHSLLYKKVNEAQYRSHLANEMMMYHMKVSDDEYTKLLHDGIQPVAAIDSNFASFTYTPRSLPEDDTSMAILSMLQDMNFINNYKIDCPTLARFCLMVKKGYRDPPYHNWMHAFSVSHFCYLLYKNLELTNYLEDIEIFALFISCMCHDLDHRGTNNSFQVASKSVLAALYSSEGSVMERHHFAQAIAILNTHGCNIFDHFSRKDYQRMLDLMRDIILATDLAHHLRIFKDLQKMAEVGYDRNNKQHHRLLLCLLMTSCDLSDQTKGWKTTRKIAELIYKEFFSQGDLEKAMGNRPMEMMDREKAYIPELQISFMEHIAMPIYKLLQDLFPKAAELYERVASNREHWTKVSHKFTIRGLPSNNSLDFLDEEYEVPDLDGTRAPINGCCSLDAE

Consider `COC(=O)c1cnn2ccc(Oc3ccc4c(c3)COB4O)nc12`, for which, in [1], the IC50 worked out at 46.2 nM.
With `OB1OCc2cc(Oc3ccc4c(C(F)(F)F)cccc4n3)ccc21`, the IC50 in [1] is 6.42 nM. In addition, the “inhibition (INH)” value with Mus musculus [2] came out at 58.05%.
On the same counts, the results for `COC(=O)c1cccc2nc(Oc3ccc4c(c3)COB4O)ccc12` are 6.44 nM and 55.62%.
On the same counts, the results for `O=C(O)c1cccc2nc(Oc3ccc4c(c3)COB4O)ccc12` are 124 nM and 45.76%.
On the same counts, the results for `COC(=O)c1cc(Oc2ccc3c(c2)COB3O)nc2ccccc12` are 8.25 nM and 30.6%.
As to `COC(=O)c1cccc2cc(Oc3ccc4c(c3)COB4O)ccc12`, the IC50 in data set [1] turned out to be 21.9 nM.
Turning to `CCOC(=O)c1cccc2nc(Oc3ccc4c(c3)COB4O)ccc12`, the “inhibition (INH)” value in the data set with Mus musculus [2] came out at 57.69%. For the same compound, the IC50 in data set [3] came out at 17.3 nM.
`OB1OCc2cc(Oc3ccc4cc(C(F)(F)F)ccc4n3)ccc21`: the IC50 in data set [1] was found to be 0.42 nM; in data set [30] it was 64.7 nM; in [31] it was 58 nM; in data set [32] it was 866 nM; in data set [33], 120 nM; in data set [34], 8130 nM. The IC50 in data set [35] amounted to 7190 nM; in [36], 0.42 nM; in data set [37], 819 nM; in [38], 34.7 nM; in data set [39], 4520 nM. Further, the “inhibition (INH)” value in the data set with Mus musculus [2] came to 65.85%. In addition, the Ratio IC50 in the data set filed under Homo sapiens [4] came to 154; in the data set filed under Homo sapiens [5], 138; in the data set listed under Homo sapiens [6] it was 2060; in the data set listed under Homo sapiens [7], 286; in the data set filed under Homo sapiens [8] it was 19400; in the data set listed under Homo sapiens [9], 17100. The Ratio IC50 in the data set filed under Homo sapiens [10] came to 1950; in the data set listed under Homo sapiens [11], 83; in the data set listed under Homo sapiens [12] it was 10800. The Activity in the data set on Mus musculus [13] is 0.29 mm; with Mus musculus [14] it was 0.32 mm; in the data set with Mus musculus [15] it was 73.33%; in data set [16], “Non-Toxic”; in [17] it was “Non-Toxic”; in [18] it was “Non-Toxic”. The Activity result in [19], in data set [20], in [21], in data set [22], in data set [23] and in data set [24] was “Non-Toxic” each time. Moreover, the Activity result in [25], in data set [26], in data set [27], in [28] and in data set [29] was “Non-Toxic” in each case.
